# MT1-MMP act inh: blockers of MT1-MMP proenzyme processing, primary screen, HT1080 RFP-PRO-GFP cells, GFP/RFP fluorescence | Matrix metalloproteinase-14 (Homo sapiens), P50281 | GFP/RFP ratio fluorescence, overnight; percent of plate control window, DMSO zero | GFP/RFP ratio change, % at 20 µM | hit rate 0.061% among 360,000 | AID 651647, 2012;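 active = GFP/RFP ratio change of at least 30% with cell ATP level not reduced by more than half and red fluorescence within 50% of control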
#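 Assay system: HT1080 RFP-PRO-GFP cells. Benchmarks: DMSO vehicle wells and RFP-L50D-GFP reporter cell wells. Times: overnight cell settling, then overnight compound exposure, 37 °C, 5% CO2. Compound: 20 µM single dose, 1% DMSO. Read-out basis: GFP/RFP fluorescence ratio.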
# TLR4-MyD88 BLA: inhibitors of TLR4-MyD88 association in cells, primary screen, cell-based, HeLa CL3-4, BLA complementation, FRET ratio; hit rate 0.18% among 200,000; AID 861, 2007; HeLa CL3-4 TLR4/MyD88 BLA complementation; inhibition, % at 8.4 µM; in the data active = inhibition above about 25%;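 note: 0% = vehicle and 100% = reference inhibitor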
# TLR9-MyD88 inh: inhibitors of TLR9-MyD88 association in cells, primary screen, cell-based, CHO, BLA complementation, fluorescence; Toll-like receptor 9 (Homo sapiens) + Myeloid differentiation primary response protein …; CCF4 FRET ratio; inhibition, % at 4.98 µM; hit rate 0.21% among 340,000;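 active = inhibition above the mean over all tested compounds plus 3 SD, cut at about 21% in these data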;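 note: 0% = DMSO only wells and 100% = clavulanate BLA inhibitor control wells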
# SKN-1 block: suppressors of acrylamide-induced Pgst-4::GFP reporter in worms, primary screen, SKN-1 inhibitor project, whole organism, uHTS, GFP/RFP fluorescence ratio, strain VP596; inhibition, % at 21.8 µM; hit rate 0.49% among 360,000; C. elegans VP596 Pgst-4::GFP/RFP ratio, 24 h;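 active = interference check ratio from 0.5 to 1.5 plus GFP to RFP signal ratio inhibition reaching or exceeding a fixed threshold, cut at about 30% in these data, passing the limit was not always enough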
# NOD2 RIPK2 PPI: NOD2-RIPK2 binding disruptors in cells, primary screen, fluorescence, CHO cells, BLA complementation | Receptor-interacting serine/threonine-protein kinase 2 (Homo sapiens), O43353 | CCF4 ratio | inhibition, % at 4.98 µM | hit rate 0.38% among 360,000 | AID 624267, 2012; in the data active = inhibition above about 21%;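 note: 0% = vehicle only and 100% = reference blocker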
# Starred values were filed as active, the others as inactive; / = no result given. Most compounds without a hit are left out; they make up all but 0.99% or so of the library.
SMILES,MT1-MMP act inh,TLR4-MyD88 BLA,TLR9-MyD88 inh,SKN-1 block,NOD2 RIPK2 PPI
Clc1ccc(Cc2noc(-c3cccs3)n2)cc1,-1,7,-1,82*,11
CC1CC(C)CN(S(=O)(=O)c2ccc(NC(=O)c3ccc(=O)[nH]c3)cc2)C1 (stereo not drawn),1,/,-10,9,-4
CC(=O)Nc1ccc(-c2csc(NC(=O)Cc3cccc(F)c3)n2)cc1,1,/,1,-7,-3
C=CCC1(CC=C)CCCN1C(=O)c1ccc2oc(CCCC)nc2c1,-27,/,10,23,-5
CC1(C(=O)NCc2ccccc2)CSCC(=O)N1Cc1ccco1 (stereo not drawn),2,/,/,-1,-19
CCCCNC(=O)CCC(=O)Nc1ccc2nc(N3CCOCC3)cc(C)c2c1,7,-17,-3,6,2
Cc1cccn2c(=O)c(C=NCCO)c(NCc3ccco3)nc12,-1,12,0,-13,8
CCc1cc2c(=O)c(-c3nc4ccccc4n3C)c(C)oc2cc1OC(C)=O,3,/,-7,-1,-9
COc1ccc(-c2oc3ccc(-c4ccc5c(c4)OCO5)cc3c2C#CC2(O)CCCCC2)cc1,15,/,-15,-11,-4
CC(NC(=O)OC(C)(C)C)C(=O)Oc1cc2oc(=O)cc(-c3ccccc3)c2cc1Cl (stereo not drawn),-15,11,31*,-10,39*
Cc1cc(N2CCOCC2)nc2ccc(NC(=O)C3CCC(C)CC3)cc12 (stereo not drawn),10,6,-9,35*,8
CCOc1ccc(C(=O)C(CCC(CN(C)C)C(=O)c2ccc(OCC)cc2)CN(C)C)cc1 (stereo not drawn),-17,10,19,-9,40*
Cc1c(NC(=O)/C(C#N)=C/c2ccc(-c3ccc(Cl)c(Cl)c3)o2)c(=O)n(-c2ccccc2)n1C,-3,-14,1,46*,-4
O=C1NC(=O)C(c2cn(-c3ccccc3)nc2-c2ccc(F)cc2)N1 (stereo not drawn),-6,3,-2,0,-1
COCCNC(=O)C1CCCN(C(=O)c2nc3ccccc3s2)CC1 (stereo not drawn),2,/,/,2,-12
O=C(C1CCCCC1)N1CCN(S(=O)(=O)c2ccc(Cl)cc2)CC1,-1,4,-21,37*,-7
O=C(O)CC(c1ccc(F)cc1F)N1Cc2ccccc2C1=O (stereo not drawn),-2,/,-20,12,-10
Clc1ccc(SCc2cc(-c3ccc(Cl)cc3)on2)cc1,-2,-17,18,53*,0
CCCCNC(=O)C(C1CCCCC1)N(CCN(C)C)C(=O)CCCN1C(=O)NC(c2ccc(-c3ccccc3)cc2)C(C(=O)OCc2ccccc2)=C1C (stereo not drawn),/,/,-4,/,/
CCOc1ccc(NC(=O)Cn2sc3nc(C)cc(C)c3c2=O)cc1,-5,/,6,-10,27*
Clc1nssc1=Nc1ccc(Br)cc1,1,2,1,94*,-2
Fc1ccccc1-c1nc(-c2ccc(Cl)cc2)no1,-8,-1,11,36*,-6
Fc1cc(Br)ccc1COc1ccc(-c2nnco2)cc1,4,/,-6,49*,-19
Cc1c(-c2nc(-c3cccnc3)no2)cccc1[N+](=O)[O-],2,6,6,42*,-4
O=C(NC1CCN(C(=S)Nc2ccc(Cl)cc2)CC1)c1ccco1,-1,/,6,47*,2
CCCOc1cccc(C2C(C(=O)c3cccs3)=C(O)C(=O)N2Cc2cccnc2)c1 (stereo not drawn),5,/,8,7,-9
FCCCOc1ccc(/C=N/OCc2ccc(Cl)cc2)cc1,-5,-1,-13,42*,-14
CN(C(=O)COC(=O)C1CCN(S(=O)(=O)c2ccc3c(c2)OCCO3)CC1)C1CCS(=O)(=O)C1 (stereo not drawn),2,/,-5,13,-6
CC1=C(C(=O)c2ccccc2)C(c2cn(-c3ccccc3)nc2-c2ccc(Cl)cc2)NC(=S)N1 (stereo not drawn),-22,3,3,38*,0
